Assay results: ChEMBL document CHEMBL3804777, “Identification and Preclinical Pharmacology of BMS-986104: A Differentiated S1P1 Receptor Modulator in Clinical Trials” (ACS Med Chem Lett, 2016)
Calls of active or inactive are those of the source. The rule behind the calls is not given here.

Columns and labels:
[1] = tested on: Blood; assay: Drug metabolism in BALB/c mouse blood assessed as formation of phosphate ester metabolite at 10 mg/kg administered through oral gavage after 24 hrs by LC/MS/MS analysis; format: ADME, organism-based; settings: in vivo
Outline: (§1)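 Mouse PK study: alcohol prodrug given orally at 10 mg/kg, and formation of the phosphate metabolite in blood measured.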

[2] = Drug metabolism in BALB/c mouse whole blood assessed as whole blood phosphate area ratio at 10 uM after 4 hrs by LC/MS/MS analysis; format: ADME, tissue-based
Outline: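 Mouse whole blood incubated with the amino-alcohol prodrug; phosphorylated product measured by LC/MS/MS after 4 h to give the relative extent of phosphate ester formation.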

[3] = tested on: Blood; assay: Drug metabolism in BALB/c mouse blood assessed as formation of phosphate ester metabolite at 10 mg/kg administered through oral gavage after 4 hrs by LC/MS/MS analysis; format: ADME, organism-based; settings: in vivo; outline: as §1
[4] = tested on: Mus musculus; assay: Reduction of blood lymphocyte level in BALB/c mouse at 1 mg/kg administered through oral gavage after 24 hrs by hematology analysis; format: functional; design: scale not given: the % may be the effect or the level left
Outline: (§2)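 Mice given a single oral 1 mg/kg dose; circulating lymphocytes counted 24 h later as the pharmacodynamic marker.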

[5] = tested on: Mus musculus; assay: Reduction in blood lymphocyte level in BALB/c mouse at 1 mg/kg, po after 24 hrs by hematology analysis; format: functional, organism-based; outline: as §2
[6] = tested on: Mus musculus; assay: Reduction in lymphocyte level in BALB/c mouse assessed as blood lymphocyte level at 0.5 mg/kg, po after 24 hrs by hematology analysis (reference value: 5.13 to 8.02 10^3/mm3); format: functional
[7] = tested on: Mus musculus; assay: Reduction in lymphocyte level in BALB/c mouse assessed as blood lymphocyte level at 10 mg/kg, po after 24 hrs by hematology analysis (reference value: 5.13 to 8.02 10^3/mm3); format: functional
[8] = tested on: Mus musculus; assay: Reduction in lymphocyte level in BALB/c mouse assessed as blood lymphocyte level at 30 mg/kg, po after 24 hrs by hematology analysis (reference value: 5.13 to 8.02 10^3/mm3); format: functional
[9] = tested on: Mus musculus; assay: Pulmonary toxicity in BALB/c mouse assessed as BAL protein levels at 0.5 mg/kg, po after 24 by hematology analysis (reference value: 8.2 to 8.3 mg/dL); format: organism-based; settings: in vivo
[10] = tested on: Mus musculus; assay: Pulmonary toxicity in BALB/c mouse assessed as BAL protein levels at 10 mg/kg, po after 24 by hematology analysis (reference value: 8.2 to 8.3 mg/dL); format: organism-based; settings: in vivo
[11] = tested on: Mus musculus; assay: Pulmonary toxicity in BALB/c mouse assessed as BAL protein levels at 30 mg/kg, po after 24 by hematology analysis (reference value: 8.2 to 8.3 mg/dL); format: organism-based; settings: in vivo
[12] = Plasma clearance in mouse at 0.5 mg/kg, iv; format: ADME, organism-based
[13] = Volume of distribution at steady state in mouse at 0.5 mg/kg, iv; format: ADME, organism-based; settings: in vivo, read-out: Vdss
[14] = Oral bioavailability in mouse at 1 mg/kg; format: ADME, organism-based; settings: in vivo
[15] = tested on: Mus musculus; assay: Reduction in body weight loss in SCID mouse with CD45RBhiCD4+ T-cell transfer-induced colitis model of inflammatory bowel disease at 1 or 5 mg/kg, po dosed every other day for 5 weeks; format: functional, organism-based
Outline: (§3)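 CD45RBhiCD4+ T-cell transfer colitis in mice; oral alternate-day dosing for 5 weeks, compared with vehicle. Read-outs: body weight, colon length, histological colon inflammation and tissue damage, and colon gene expression by RT-PCR (IFN-γ, IL-2, CD4, B220, CD11b, Fcgr4, Ifit1, OASL2).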

[16] = tested on: Mus musculus; assay: Induction of colon length shortening in SCID mouse with CD45RBhiCD4+ T-cell transfer-induced colitis model of inflammatory bowel disease at 1 or 5 mg/kg, po dosed every other day for 5 weeks; format: functional, organism-based; outline: as §3
[17] = tested on: Mus musculus; assay: Reduction in colon inflammation in SCID mouse with CD45RBhiCD4+ T-cell transfer-induced colitis model of inflammatory bowel disease at 1 or 5 mg/kg, po dosed every other day for 5 weeks by H and E staining method; format: functional, organism-based; outline: as §3
[18] = tested on: Mus musculus; assay: Reduction in colon tissue damage in SCID mouse with CD45RBhiCD4+ T-cell transfer-induced colitis model of inflammatory bowel disease at 1 or 5 mg/kg, po dosed every other day for 5 weeks by H and E staining method; format: functional, organism-based; outline: as §3
[19] = tested on: Mus musculus; assay: Reduction in IL2 gene expression in SCID mouse with CD45RBhiCD4+ T-cell transfer-induced colitis model of inflammatory bowel disease at 1 mg/kg, po dosed daily for 5 weeks by RT-PCR method; format: functional; design: scale not given: the % may be the effect or the level left; settings: in the assay text read “dosed on alternate days” for “dosed daily”
[20] = tested on: Mus musculus; assay: Reduction in IFNgamma gene expression in SCID mouse with CD45RBhiCD4+ T-cell transfer-induced colitis model of inflammatory bowel disease at 1 mg/kg, po dosed daily for 5 weeks by RT-PCR method; format: functional; design: scale not given: the % may be the effect or the level left; settings: in the assay text read “dosed on alternate days” for “dosed daily”
[21] = tested on: Mus musculus; assay: Reduction in CD11b gene expression in SCID mouse with CD45RBhiCD4+ T-cell transfer-induced colitis model of inflammatory bowel disease at 1 mg/kg, po dosed daily for 5 weeks by RT-PCR method; format: functional; design: scale not given: the % may be the effect or the level left; settings: in the assay text read “dosed on alternate days” for “dosed daily”
[22] = tested on: Mus musculus; assay: Reduction in CD4 gene expression in SCID mouse with CD45RBhiCD4+ T-cell transfer-induced colitis model of inflammatory bowel disease at 1 mg/kg, po dosed daily for 5 weeks by RT-PCR method; format: functional; design: scale not given: the % may be the effect or the level left; settings: in the assay text read “dosed on alternate days” for “dosed daily”
[23] = tested on: Mus musculus; assay: Reduction in B220 gene expression in SCID mouse with CD45RBhiCD4+ T-cell transfer-induced colitis model of inflammatory bowel disease at 1 mg/kg, po dosed daily for 5 weeks by RT-PCR method; format: functional; design: scale not given: the % may be the effect or the level left; settings: in the assay text read “dosed on alternate days” for “dosed daily”
[24] = tested on: Mus musculus; assay: Reduction in Fcgr4 gene expression in SCID mouse with CD45RBhiCD4+ T-cell transfer-induced colitis model of inflammatory bowel disease at 1 mg/kg, po dosed daily for 5 weeks by RT-PCR method; format: functional; design: scale not given: the % may be the effect or the level left
Outline: (§4)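 CD45RBhiCD4+ T-cell transfer colitis in mice; oral dosing at 1 mg/kg/day for 5 weeks, compared with vehicle. Read-outs: body weight, colon length, and colon gene expression by RT-PCR (IFN-γ, IL-2, CD4, B220, CD11b, Fcgr4, Ifit1, OASL2).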

[25] = tested on: Mus musculus; assay: Reduction in Ifit1 gene expression in SCID mouse with CD45RBhiCD4+ T-cell transfer-induced colitis model of inflammatory bowel disease at 1 mg/kg, po dosed daily for 5 weeks by RT-PCR method; format: functional; design: scale not given: the % may be the effect or the level left; outline: as §4
[26] = tested on: Mus musculus; assay: Reduction in OASL2 gene expression in SCID mouse with CD45RBhiCD4+ T-cell transfer-induced colitis model of inflammatory bowel disease at 1 mg/kg, po dosed daily for 5 weeks by RT-PCR method; format: functional; design: scale not given: the % may be the effect or the level left; outline: as §4
[27] = tested on: Blood; assay: Drug metabolism in BALB/c mouse blood assessed as formation of phosphate metabolite at 1 mg/kg administered through oral gavage after 24 hrs by LC/MS/MS analysis; format: ADME, organism-based; settings: in vivo
Outline: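 Single oral 1 mg/kg dose in mice; phosphate level in blood determined at 24 h postdose.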

Drug metabolism [1]: 202 nM
Ratio [2]: 0.6
Drug metabolism [3]: 41 nM
clearance [12]: 1.2 L/h/kg
Vd [13]: 60 L/kg
bioavailability [14]: 65%
Drug metabolism [27]: 27 nM
Compound: CCCCCC[C@@H]1CCc2cc([C@H]3CC[C@](N)(CO)C3)ccc2C1 [BMS-986104]
Activity [4]: 88%
Activity [5]: Active
Activity [6]: 1.65 ×10³ /mm3
Activity [7]: 0.51 ×10³ /mm3
Activity [8]: 0.52 ×10³ /mm3
Activity [9]: 7.67 mg/dL
Activity [10]: 8.25 mg/dL
Activity [11]: 10 mg/dL
inhibition [15]: Dose-dependent effect
Activity [16]: Dose-dependent effect
Activity [17]: Dose-dependent effect
Activity [18]: Dose-dependent effect
Activity [19]: 63%
Activity [20]: 45%
Activity [21]: 41%
Activity [22]: 51%
Activity [23]: 47%
Activity [24]: 50%
Activity [25]: 42%
Activity [26]: 41%
